Tests used:
HepG2 cells = experiment: 14C-acetate incorporation into lipid; type: cell-based, human; details: 10 μM, HepG2, 14C-acetate
Procedure, shortened: (§1)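 HepG2 cells or rat primary hepatocytes were pre-treated overnight in serum-free medium with vehicle or 10 μM test compound. They then got fresh medium with vehicle or […] test compound plus 100 nM insulin for 6 h, labelled with 10 μCi/ml [1-14C]-acetate for the last 4 h. Lysis was in 0.5% Triton X-100, lipids were extracted with chloroform:methanol 2:1, and the organic phase was scintillation-counted. Counts were normalised to lysate protein; n=3, mean ± SD.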

PASK = PASK (Homo sapiens, UniProt Q96RG2); experiment: In vitro protein kinase activity assay, purified PASK; type: biochemical; details: 100μM
Chain of PASK (Q96RG2 whole entry): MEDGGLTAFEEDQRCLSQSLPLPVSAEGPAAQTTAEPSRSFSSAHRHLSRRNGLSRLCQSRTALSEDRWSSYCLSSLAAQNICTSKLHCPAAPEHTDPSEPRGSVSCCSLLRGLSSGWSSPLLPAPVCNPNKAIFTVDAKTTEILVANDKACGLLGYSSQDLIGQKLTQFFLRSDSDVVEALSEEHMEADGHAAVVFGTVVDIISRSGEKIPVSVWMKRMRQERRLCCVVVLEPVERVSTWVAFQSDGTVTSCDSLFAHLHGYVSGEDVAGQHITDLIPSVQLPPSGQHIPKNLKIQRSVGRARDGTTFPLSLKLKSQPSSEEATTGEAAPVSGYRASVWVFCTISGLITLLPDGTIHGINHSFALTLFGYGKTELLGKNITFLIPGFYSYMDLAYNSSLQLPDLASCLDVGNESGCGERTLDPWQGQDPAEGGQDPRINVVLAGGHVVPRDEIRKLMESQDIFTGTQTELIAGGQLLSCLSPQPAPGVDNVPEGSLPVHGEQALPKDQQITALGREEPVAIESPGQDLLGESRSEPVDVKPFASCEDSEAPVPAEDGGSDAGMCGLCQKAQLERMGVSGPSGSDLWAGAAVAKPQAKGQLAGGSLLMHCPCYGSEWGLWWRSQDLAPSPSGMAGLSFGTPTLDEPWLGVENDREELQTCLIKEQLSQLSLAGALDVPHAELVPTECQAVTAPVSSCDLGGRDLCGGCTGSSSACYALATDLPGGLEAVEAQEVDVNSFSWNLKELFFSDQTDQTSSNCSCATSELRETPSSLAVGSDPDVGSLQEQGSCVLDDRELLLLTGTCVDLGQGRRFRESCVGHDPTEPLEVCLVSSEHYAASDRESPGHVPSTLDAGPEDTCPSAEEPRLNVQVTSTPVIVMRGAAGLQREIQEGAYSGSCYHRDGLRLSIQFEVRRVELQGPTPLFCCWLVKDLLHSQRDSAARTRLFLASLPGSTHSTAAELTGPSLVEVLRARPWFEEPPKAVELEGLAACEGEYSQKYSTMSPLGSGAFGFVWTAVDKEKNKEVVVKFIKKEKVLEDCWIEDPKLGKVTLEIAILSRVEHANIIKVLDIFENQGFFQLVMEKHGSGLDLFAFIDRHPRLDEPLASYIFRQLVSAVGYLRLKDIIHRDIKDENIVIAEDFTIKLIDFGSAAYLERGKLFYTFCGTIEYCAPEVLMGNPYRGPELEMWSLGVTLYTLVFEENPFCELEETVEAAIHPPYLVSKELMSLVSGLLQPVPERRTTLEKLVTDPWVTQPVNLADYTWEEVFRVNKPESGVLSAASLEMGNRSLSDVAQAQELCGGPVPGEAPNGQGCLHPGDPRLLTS
Procedure, shortened: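 Purified PASK kinase activity measured with vehicle or test compound at the indicated concentrations. Activity is expressed as percent of vehicle-treated activity.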

SREBP-1c maturation = experiment: Immunoblot of precursor and mature SREBP-1c in HepG2 cells; type: cell-based, human
Procedure, shortened: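 HepG2 cells expressing GFP or 3xFlag-tagged precursor SREBP-1a or SREBP-1c were treated with test compound (30 and 50 μM), then 100 nM insulin for 6 h. Whole-cell lysate and nuclear extract were immunoblotted for precursor and mature SREBP-1c, and the mature:precursor ratio was determined.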

[1] = tested on: high-fructose diet (HFrD) fed rats; experiment: High-fructose diet Sprague-Dawley rats, oral dosing once/day for one week; type: in vivo
Rat primary hepatocytes [2] = experiment: qRT-PCR of SREBP-1c target genes in insulin-stimulated rat primary hepatocytes; type: cell-based
Procedure, shortened: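 Rat primary hepatocytes were isolated, plated, and pre-treated 16 h with DMSO or test compound, then stimulated with insulin or vehicle over a 12 h time course. FASN, GCK and SREBP-1c mRNAs were measured by qRT-PCR, normalised to r36B4, with the vehicle-treated unstimulated group set as 1; n=3, mean ± SEM.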

50 other protein kinases = experiment: In vitro specificity panel of 50 other protein kinases; type: biochemical, human; details: 100μM
SREBP = experiment: SRE-driven luciferase; type: cell-based, human; details: for concentrations giving a significant reduction in SREBP activity: HepG2, SRE-Luc, 100nM insulin 6 h; for effects on cell morphology or growth rate: HepG2 cells, concentrations of the SRE-Luc experiment
Procedure, shortened: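 Transfection of HepG2 cells used Lipofectamine LTX, with pSRE-Luc plus CMV-driven Renilla luciferase. Cells were serum-starved overnight with vehicle or graded concentrations of test compound, then stimulated with 100 nM insulin for 6 h. Firefly and Renilla luciferase were read by dual-reporter assay. Data were normalised to vehicle-treated samples; n=3, mean ± SD.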

Rat primary hepatocytes [3] = experiment: 14C-acetate incorporation into lipids in rat primary hepatocytes; type: cell-based
Procedure, shortened: as §1

[4] = tested on: Akt and S6K phosphorylation; experiment: Immunoblot of Akt and S6K phosphorylation in response to insulin in HepG2 cells; type: cell-based, human
Procedure, shortened: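 HepG2 cells received vehicle or graded concentrations of test compound, then 100 nM insulin for 6 h. Cell lysates were immunoblotted for phosphorylation state and abundance of Akt and S6K.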

[5] = tested on: SREBP-1 maturation in liver; experiment: High-fat and high-fructose diet rats, liver SREBP-1 maturation immunoblot; type: in vivo, rat; details: 10, 30 and 100 mg/kg; treated for the last 3 weeks of 18 weeks diet
Procedure, shortened: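 Rats were fed a high-fat plus high-fructose diet for 18 weeks and dosed once daily by oral gavage with vehicle or test compound over the final 3 weeks. Vehicle was 0.5% methylcellulose, 0.025% Tween-80 in water, with compound ground to a suspension. Animals were fasted 24 h and refed 12 h. Whole liver lysate and nuclear extract were immunoblotted for precursor and mature SREBP-1 plus control proteins.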

HFrD-fed rats = experiment: High-fructose diet Sprague-Dawley rats, oral dosing once/day for 90 days; type: in vivo, rat
casein kinase 2α = experiment: In vitro protein kinase activity assay, casein kinase 2α; type: biochemical, human; details: PASK vs casein kinase 2α2
[6] = In vivo pharmacologic and pharmacokinetic properties
adipose tissue = details: accompanied by decreased expression of SREBP-1; ref Pereira et al., 2013; cited from earlier work

**Q.** For C[C@H]1CCCN1c1nc2cc(C(=O)O)ccc2nc1-c1ccc(F)cc1 [BioE-1197], which “decrease in 14C incorporation into lipids” value (HepG2 cells) is on record?
**A.** ~ 60%

**Q.** What about the “PASK activity at extremely high concentration” value (PASK) of the same molecule?
**A.** essentially completely inactivated

**Q.** What about the “suppression of SREBP-1c maturation compared with BioE-1428” value (SREBP-1c maturation; quantified over five independent experiments) of the same molecule?
**A.** significantly more efficacious

**Q.** And the “hepatic expression of the gene encoding HMG-CoA reductase” value ([1]; oral once/day, one week)?
**A.** significantly decreased

**Q.** What about the “mRNA encoding SREBP-1c” value (Rat primary hepatocytes [2]; basal and insulin-stimulated conditions) of the same molecule?
**A.** significant decrease

**Q.** And the “insulin-induced increase in FASN and GCK mRNAs” value (Rat primary hepatocytes [2]; pre-treated 16 h, insulin over 12 h timecourse)?
**A.** either blunted or abolished

**Q.** And the “activity of the majority of the 50 kinases” value (50 other protein kinases)?
**A.** either unaffected or only modestly inhibited

**Q.** And the “number of other kinases substantially inhibited” value (50 other protein kinases; of 50 kinases other than PASK)?
**A.** 8

**Q.** What about the “concentrations giving a significant reduction in SREBP activity” value (SREBP) of the same molecule?
**A.** > 3 µM

**Q.** What about the “effects on cell morphology or growth rate” value (SREBP) of the same molecule?
**A.** without any observable effects

**Q.** What about the “insulin-induced increase in lipogenesis (14C-acetate incorporation into lipids)” value (Rat primary hepatocytes [3]) of the same molecule?
**A.** completely abolished

**Q.** And the “phosphorylation of Akt or S6K in response to insulin” value [4]?
**A.** neither compound impaired

**Q.** For CC(C)N(C)c1nc2cc(C(=O)O)ccc2nc1-c1ccc(F)cc1 [BioE-1115], which “SREBP-1 maturation in liver” value [5] is on record?
**A.** suppressed

**Q.** What about the “hepatic Fasn and Acc1 expression” value (HFrD-fed rats; 3 mg/kg, 90 days) of the same molecule?
**A.** significantly suppressed

**Q.** What about the “hepatic Fasn and Acc1 expression” value (HFrD-fed rats; 10, 30 and 100 mg/kg, 90 days) of the same molecule?
**A.** restored to that in normal chow fed animals

**Q.** And the “serum glucose levels as measured by glycated hemoglobin (HbA1c)” value (HFrD-fed rats; 90-day study)?
**A.** decreased

**Q.** What about the “expression of SREBP-1c or its target genes in abdominal fat” value (HFrD-fed rats; 90 days) of the same molecule?
**A.** no significant differences

**Q.** And the “expression of SREBP-1c or its target genes in gastrocnemius muscle” value (HFrD-fed rats; 90 days)?
**A.** no significant differences

**Q.** What about the body weight (HFrD-fed rats; after 51 days of dosing) of the same molecule?
**A.** no drug-dependent difference

**Q.** And the body weight (HFrD-fed rats; after 90 days of dosing)?
**A.** no drug-dependent difference

**Q.** And the serum triglycerides (HFrD-fed rats; after 90 days of treatment)?
**A.** significant dose-responsive decrease

**Q.** And the “overt toxicity upon extended treatment” value (HFrD-fed rats; doses 10–30 fold higher than those required for significant effects on lipogenic gene expression and serum triglycerides)?
**A.** no overt toxicity

**Q.** And the serum triglycerides (HFrD-fed rats; interim timepoint of 45 days)?
**A.** significant dose-responsive decrease

**Q.** And the “SREBP-1c maturation (mature:precursor SREBP-1c ratio)” value (SREBP-1c maturation; 30 and 50μM)?
**A.** suppressed

**Q.** And the “hepatic expression of SREBP-1c target genes” value ([1]; 1 or 3 mg/kg oral once/day, one week)?
**A.** no difference from vehicle-treated rats

**Q.** What about the “hepatic expression of Gpat1, Fasn and all other SREBP-1c target genes analyzed” value ([1]; 10, 30 and 100 mg/kg oral once/day, one week) of the same molecule?
**A.** dose-dependent suppression

**Q.** And the HOMA-IR ([1]; calculated measure of insulin resistance)?
**A.** decreased in a dose-dependent manner

**Q.** And the “hepatic SREBP-1c and SREBP-1a mRNA” value ([1]; highest doses)?
**A.** modestly decreased

**Q.** What about the body weight ([1]; oral once/day, one week) of the same molecule?
**A.** Neither dose of BioE-1115 caused a significant change

**Q.** What about the “hepatic TAG” value ([1]; oral once/day, one week) of the same molecule?
**A.** decrease

**Q.** And the “hepatic expression of HMG-CoA synthase 1 and SREBP-2” value ([1]; oral once/day, one week)?
**A.** induced in a dose-dependent manner

**Q.** And the liver weight ([1]; oral once/day, one week)?
**A.** Neither dose of BioE-1115 caused a significant change

**Q.** And the “serum TAG” value ([1]; oral once/day, one week)?
**A.** decreased in a dose-dependent manner

**Q.** What about the serum cholesterol ([1]; oral once/day, one week) of the same molecule?
**A.** basically unaffected

**Q.** And the serum glucose ([1]; oral once/day, one week)?
**A.** significant decrease

**Q.** What about the serum insulin levels ([1]; oral once/day, one week) of the same molecule?
**A.** slightly lower

**Q.** What about the “fold more potent as an inhibitor of PASK than of casein kinase 2α2” value (casein kinase 2α) of the same molecule?
**A.** roughly 2500 fold

**Q.** What about the “in vivo pharmacologic and pharmacokinetic properties relative to BioE-1197” value [6] of the same molecule?
**A.** more favorable

**Q.** And the “concentrations giving a significant reduction in SREBP activity” value (SREBP)?
**A.** above 10 μM

**Q.** What about the “effects on cell morphology or growth rate” value (SREBP) of the same molecule?
**A.** without any observable effects

**Q.** And the “phosphorylation of Akt or S6K in response to insulin” value [4]?
**A.** neither compound impaired

**Q.** For CO[C@H]1C[C@@H]2CC[C@@H](C)[C@@](O)(O2)C(=O)C(=O)N2CCCC[C@H]2C(=O)O[C@H]([C@H](C)C[C@@H]2CC[C@@H](O)[C@H](OC)C2)CC(=O)[C@H](C)/C=C(\C)[C@@H](O)[C@@H](OC)C(=O)[C@H](C)C[C@H](C)/C=C/C=C/C=C/1C [rapamycin], which “lipogenesis in adipose tissue” value (adipose tissue) is on record?
**A.** decreased lipogenesis

— paper PMC4112965 (Cell reports, 2014)
